The entries come from a sample that favours hits as a whole.
INS-1E ATP HTS = rescue of cytokine-induced death in INS-1E beta cells | INS-1E cytokine-induced death, ATP luminescence, 48 h; normalised: neutral wells 0, positive control 100 | protection from cytokine-induced ATP loss, % at 10 µM | actives 0.1% (n = 20,000) | AID 488910;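 active = mean replicate protection from cytokine-induced ATP loss at least 50% and at least 75% of replicates each reaching 50%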
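Assay system: INS-1E rat cells / Quantity: 8000 cells per well / Medium: RPMI without phenol red, 5% FBS / Probe or stimulus: three-cytokine cocktail (IFN-γ, TNF-α, IL-1β) / Dosing: one compound concentration, pin transfer / Timing: 48 h co-treatment, 10 min post-lysis read / Technique: CellTiter-Glo luminescence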
T cruzi intra = intracellular Trypanosoma cruzi inhibition. intracellular Trypanosoma cruzi in host cells, plate reader. activity score (inhibition), % at 5.01 µM. actives 4.9% (n = 22,000). AID 651903; in the data active = activity score above about 55%;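 also: parasites and compound incubated about four days before reading; 0% = median of neutral control wells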
A1 apoptosis 2 = compounds inhibiting A1, read as caspase activation | MEF A1-2A-BIM cells, caspase-Glo luminescence, 3 h; percent of clofoctol response, DMSO zero | caspase activation, % (concentration not given with the values) | 24,000 tested, under 10 active | AID 2465; in the data active = caspase activation above about 5.9%
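system = A1-2A-BIM-expressing MEF cells | quantity = 2500 MEF cells/well | dosing = 50 nL compound per well, pinned | schedule = overnight cell settling, then 3 h compound exposure, 37 °C | signal = luminescence from DEVD-luciferin Caspase-Glo reagent, 1:1 in 50 mM HEPES, 1 h RT | read-out = Caspase-3/7 activation, seen as rise in luminescence signal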
* hit, by the source's call; ? = inconclusive; . = no result given.

SMILES	INS-1E ATP HTS	T cruzi intra	A1 apoptosis 2
C[C@@H]1CCCCO[C@@H](CN(C)Cc2ccc(Cl)c(Cl)c2)[C@@H](C)CN([C@@H](C)CO)C(=O)c2cc(NS(=O)(=O)c3ccc(F)cc3)ccc2O1	.	.	0.1
C[C@@H]1CN([C@@H](C)CO)C(=O)c2cccc(NC(=O)Nc3ccccc3)c2O[C@H]1CN(C)C(=O)Nc1ccc2c(c1)OCO2	2.4	14.4	0.2
C[C@H]1CCCCO[C@@H](CN(C)Cc2ccccc2)[C@@H](C)CN([C@@H](C)CO)C(=O)c2cc(NC(=O)CCC(F)(F)F)ccc2O1	.	.	1.1
C[C@H](CO)N1C[C@H](C)[C@H](CN(C)C(=O)Nc2ccc3c(c2)OCO3)Oc2ncc(-c3cccc(F)c3)cc2C1=O	.	-14.8	.
C[C@H](CO)N1C[C@H](C)[C@H](CN(C)C)Oc2ncc(-c3cccc(F)c3)cc2C1=O	.	71.3*	.
Cc1ccc(S(=O)(=O)N(C)C[C@@H]2OCCCC[C@H](C)Oc3ccc(NC(=O)CCCN(C)C)cc3C(=O)N([C@@H](C)CO)C[C@H]2C)cc1	.	.	-1.0
C[C@H](CO)N1C[C@H](C)[C@H](CN(C)S(C)(=O)=O)Oc2ncc(C#Cc3cccc(F)c3)cc2C1=O	.	-5.7	.
C[C@H]1CN([C@@H](C)CO)C(=O)c2cc(NS(=O)(=O)c3cccs3)ccc2O[C@@H]1CN(C)Cc1ccc(C(F)(F)F)cc1	.	.	-0.4
C[C@H]1CCCCO[C@H](CN(C)Cc2ccncc2)[C@@H](C)CN([C@@H](C)CO)C(=O)c2cc(NS(=O)(=O)c3cn(C)cn3)ccc2O1	.	.	0.7
C[C@H](CO)N1C[C@H](C)[C@H](CN(C)S(=O)(=O)c2ccccc2)Oc2ccc(NS(C)(=O)=O)cc2CC1=O	2.6	-3.9	.
C[C@H](CO)N1C[C@H](C)[C@H](CN(C)Cc2ccc(C(=O)Nc3ccccc3N)cc2)Oc2ccc(NS(=O)(=O)c3ccc(F)cc3)cc2CC1=O	?	64.4*	.
C[C@H]1CN([C@@H](C)CO)C(=O)Cc2cc(NC(=O)C3CCCCC3)ccc2O[C@@H]1CN(C)Cc1ccc(Oc2ccccc2)cc1	-29.2	59.1*	.
C[C@H](CO)N1C[C@H](C)[C@H](CN(C)Cc2ccc(C(=O)Nc3ccccc3N)cc2)Oc2c(NS(=O)(=O)c3ccc(Cl)cc3)cccc2C1=O	-6.1	52.8	1.5
CNC[C@H]1OCCCC[C@@H](C)Oc2ccc(NC(=O)NC3CCCCC3)cc2C(=O)N([C@H](C)CO)C[C@@H]1C	4.7	-10.9	-0.3
C[C@@H]1CN([C@H](C)CO)C(=O)Cc2cc(NC(=O)Nc3ccc(F)cc3)ccc2O[C@@H]1CN(C)Cc1ccc(C(=O)Nc2ccccc2N)cc1	-15.4	59.5*	0.1
C[C@H]1CN([C@@H](C)CO)C(=O)c2cc(NC(=O)CCCN(C)C)ccc2O[C@@H]1CN(C)C	.	-21.1	0.3
C[C@@H]1CCCCO[C@@H](CN(C)CC2CCCCC2)[C@@H](C)CN([C@H](C)CO)C(=O)c2cc(NC(=O)Nc3ccc(C(F)(F)F)cc3)ccc2O1	-12.3	72.7*	.
C[C@H]1CN([C@@H](C)CO)C(=O)c2cccc(NC(=O)c3ccncc3)c2O[C@H]1CN(C)Cc1ccc(-c2ccccc2)cc1	-10.2	72.4*	2.2
C[C@@H]1CN([C@H](C)CO)C(=O)c2cccc(NC(=O)C3CCCCC3)c2O[C@H]1CN(C)C(=O)Nc1ccc2c(c1)OCO2	-1.2	1.8	1.5
C[C@@H]1CCCCO[C@H](CN(C)Cc2ccc(Cl)c(Cl)c2)[C@@H](C)CN([C@@H](C)CO)C(=O)c2cc(NC(=O)c3ccccc3)ccc2O1	.	.	0.2
COc1ccc(COCC23N=C4SCc5ccccc5C(=O)N4[C@H](c4ccccc4O2)[C@H]3CO[Si](C)(C)C(C)(C)C)cc1	.	.	0.2
C[C@@H]1CN([C@H](C)CO)C(=O)c2cccc(NC(=O)c3ccc(-c4nccs4)cc3)c2O[C@@H]1CN(C)Cc1ccc(C(=O)Nc2ccccc2N)cc1	?	80.7*	.
C[C@H](CO)N1C[C@H](C)[C@@H](CN(C)Cc2ccc(-c3ccccc3)cc2)Oc2c(NC(=O)C3CC3)cccc2C1=O	-52.7	69.1*	.
COc1ccc(NC(=O)Nc2cccc3c2O[C@@H](CN(C)Cc2ccc(C(=O)Nc4ccccc4N)cc2)[C@H](C)CN([C@H](C)CO)C3=O)cc1	0.0	66.8*	.
COc1ccc(CN(C)C[C@@H]2OCc3cnnn3CCCC(=O)N([C@@H](C)CO)C[C@@H]2C)cc1	.	-5.8	-0.7
SMILES	INS-1E ATP HTS	T cruzi intra	A1 apoptosis 2
C[C@H]1CN([C@@H](C)CO)C(=O)c2cc(NC(=O)Nc3ccc(C(F)(F)F)cc3)ccc2O[C@@H]1CN(C)S(=O)(=O)c1cccs1	-12.5	1.7	.
C[C@H](CO)N1C[C@H](C)[C@@H](CN(C)CC2CCCCC2)Oc2c(NC(=O)c3ccc(-c4nccs4)cc3)cccc2C1=O	-37.2	44.8	.
C[C@H](CO)N1C[C@H](C)[C@@H](CN(C)Cc2ccccc2)Oc2ccc(NC(=O)Nc3cccc4ccccc34)cc2CC1=O	.	.	0.5
C[C@@H]1CN([C@@H](C)CO)C(=O)c2cccc(NC(=O)c3nc4ccccc4s3)c2O[C@@H]1CN(C)Cc1ccc(C(=O)Nc2ccccc2N)cc1	29.7	?	.
C[C@H](CO)N1C[C@H](C)[C@@H](CN(C)Cc2ccc(Cl)c(Cl)c2)OCCCC[C@H](C)Oc2ccc(NC(=O)C3CCCCC3)cc2C1=O	.	.	-0.4
C[C@@H]1CN([C@H](C)CO)C(=O)c2cc(NC(=O)Nc3ccc(C(F)(F)F)cc3)ccc2O[C@@H]1CN(C)S(=O)(=O)c1ccccc1	-1.3	11.4	0.8
C[C@@H]1CN([C@H](C)CO)C(=O)Cc2cc(NC(=O)Nc3ccc(C(F)(F)F)cc3)ccc2O[C@@H]1CN(C)S(=O)(=O)c1cccs1	1.4	65.7*	.
C[C@H]1CCCCO[C@H](CN(C)C(=O)Nc2ccc(C(F)(F)F)cc2)[C@@H](C)CN([C@@H](C)CO)C(=O)c2cc(NS(C)(=O)=O)ccc2O1	.	.	0.6
COc1ccc(S(=O)(=O)Nc2ccc3c(c2)CC(=O)N([C@H](C)CO)C[C@H](C)[C@H](CN(C)Cc2ccc(Cl)c(Cl)c2)O3)cc1	0.4	40.2	.
C[C@H]1CN([C@@H](C)CO)C(=O)Cc2cc(NS(=O)(=O)c3ccc(Cl)cc3)ccc2O[C@@H]1CN(C)Cc1ccccc1	6.5	68.6*	.
C[C@H]1CN([C@@H](C)CO)C(=O)c2cccc(NC(=O)c3ccncc3)c2O[C@H]1CN(C)C(=O)Nc1cccc2ccccc12	1.4	74.9*	0.2
O=C(NO)c1cccc(C(=O)N/N=C/c2ccc(O)cc2Br)c1	-6.1	-2.1	-4.1
C[C@@H]1CN([C@H](C)CO)C(=O)Cc2cc(NC(=O)Nc3cccc4ccccc34)ccc2O[C@@H]1CN(C)CC1CC1	.	.	1.0
C[C@H](CO)N1C[C@H](C)[C@H](CN(C)C(=O)Nc2ccc(F)cc2)Oc2c(NS(=O)(=O)c3ccc(F)cc3)cccc2C1=O	-4.3	32.9	.
C[C@@H]1CCCCO[C@H](CN(C)C(=O)Nc2ccc(C(F)(F)F)cc2)[C@H](C)CN([C@H](C)CO)C(=O)c2cc(NC(=O)Nc3ccc(F)cc3)ccc2O1	.	.	1.0
